According to PubChem BioAssay:
Calls of active or inactive are those of the source.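 Rule for the calls, unless noted: active = viability at or below 30% in both replicate assays; inconclusive = viability at or below 30% in just one of the two assays; inactive = the rest.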

Tests used:
[1] = reducers of endogenous Her2 protein level, primary screen, SKBR3 breast tumor cells, AlphaScreen, ATP viability (AID 461;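 active = Her2 level under about 52% in both replicate screens, with viability over 70% of control, limit read from the data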;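 for Her2 level: lower value means less Her2 protein in the cells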;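 for viability: percent of carrier control wells set as 100% viability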); conditions: 18-24 h, measured here: SKBR3 viability, ATP luminescence, at 10 µM
[2] = molecular target: Receptor tyrosine-protein kinase erbB-2 (Homo sapiens) (UniProt P04626); test: as above; conditions: 18-24 h, at 10 µM, stronger effect = lower value
[3] = SK-BR-3 cell growth inhibitors, pilot screen, 24 h, human (AID 572;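 active = viability at or below 10% of carrier control in both of two separate runs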;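 note: compound exposure lasted between 18 and 24 h rather than exactly 24 h; 100% = carrier-treated control wells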); conditions: SK-BR-3 viability, CellTiter-Glo luminescence, at 10 µM, stronger effect = lower value
[4] = HUVEC growth inhibition – cell-based, human, primary screen (AID 575); conditions: HUVEC proliferation, CellTiter-Glo luminescence, 72 h; at 10 µM; stronger effect = lower value;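 note: 100% = median of untreated cell wells with 0.1% DMSO on each plate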
Procedure, shortened: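 Test system: HUVEC primary cells. Quantity: 1250 endothelial cells in each well. Dosing: single-point 10 µM, DMSO 0.1% final. Incubation: 72 h treatment at 37 °C. Measured by: CTG luminescence. Control set: DMSO cell controls and MePR drug controls. Plate: collagen-coated 384-well format.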

[5] = growth inhibitors of H69AR lung tumor, primary screen, human, duplicate replicates (AID 580;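 active = viability at or under a set limit in both replicates, limit being median viability minus 3 SD, cut at about 48% in these data, passing the limit was not always enough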;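 note: 100% = mean luminescence of untreated wells and 0% = no signal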); conditions: H69AR lung tumor cells viability, ATP luminescence, 72 h; at 10 µM; stronger effect = lower value
[6] = reversal of MRP1-mediated doxorubicin resistance, pilot screen, H69AR cells, doxorubicin co-treatment (AID 601;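 active = viability loss from added drug above about 55%, and viability with drug at most 40%, in both replicates, limit read from the data, passing the limit was not always enough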); conditions: CellTiter-Glo, 72 h, at 10 µM; for differential viability (reversal): stronger effect = higher value
[7] = 384-well plate pilot, post-Golgi transport modulator project, inhibition of yeast transport mutant growth (AID 636; in the data active = inhibition above about 31%); conditions: absorbance 615 nm, about 18 h, stronger effect = higher value
[8] = growth suppression of yeast trafficking mutant, preliminary HTS, modulators of trafficking downstream of Golgi apparatus project, 1536-format plate, OD 615 nm (AID 637; in the data active = inhibition above about 30%); conditions: yeast transport mutant growth, absorbance 615 nm, 18 h; stronger effect = higher value
[9] = H69AR cells + 2 uM doxorubicin, measured here: viability with 2 uM doxorubicin, stronger effect = lower value
[10] = H69AR cells, compound alone cytotoxicity

Chain of Receptor tyrosine-protein kinase erbB-2 (Homo sapiens) (P04626 whole entry, looked up): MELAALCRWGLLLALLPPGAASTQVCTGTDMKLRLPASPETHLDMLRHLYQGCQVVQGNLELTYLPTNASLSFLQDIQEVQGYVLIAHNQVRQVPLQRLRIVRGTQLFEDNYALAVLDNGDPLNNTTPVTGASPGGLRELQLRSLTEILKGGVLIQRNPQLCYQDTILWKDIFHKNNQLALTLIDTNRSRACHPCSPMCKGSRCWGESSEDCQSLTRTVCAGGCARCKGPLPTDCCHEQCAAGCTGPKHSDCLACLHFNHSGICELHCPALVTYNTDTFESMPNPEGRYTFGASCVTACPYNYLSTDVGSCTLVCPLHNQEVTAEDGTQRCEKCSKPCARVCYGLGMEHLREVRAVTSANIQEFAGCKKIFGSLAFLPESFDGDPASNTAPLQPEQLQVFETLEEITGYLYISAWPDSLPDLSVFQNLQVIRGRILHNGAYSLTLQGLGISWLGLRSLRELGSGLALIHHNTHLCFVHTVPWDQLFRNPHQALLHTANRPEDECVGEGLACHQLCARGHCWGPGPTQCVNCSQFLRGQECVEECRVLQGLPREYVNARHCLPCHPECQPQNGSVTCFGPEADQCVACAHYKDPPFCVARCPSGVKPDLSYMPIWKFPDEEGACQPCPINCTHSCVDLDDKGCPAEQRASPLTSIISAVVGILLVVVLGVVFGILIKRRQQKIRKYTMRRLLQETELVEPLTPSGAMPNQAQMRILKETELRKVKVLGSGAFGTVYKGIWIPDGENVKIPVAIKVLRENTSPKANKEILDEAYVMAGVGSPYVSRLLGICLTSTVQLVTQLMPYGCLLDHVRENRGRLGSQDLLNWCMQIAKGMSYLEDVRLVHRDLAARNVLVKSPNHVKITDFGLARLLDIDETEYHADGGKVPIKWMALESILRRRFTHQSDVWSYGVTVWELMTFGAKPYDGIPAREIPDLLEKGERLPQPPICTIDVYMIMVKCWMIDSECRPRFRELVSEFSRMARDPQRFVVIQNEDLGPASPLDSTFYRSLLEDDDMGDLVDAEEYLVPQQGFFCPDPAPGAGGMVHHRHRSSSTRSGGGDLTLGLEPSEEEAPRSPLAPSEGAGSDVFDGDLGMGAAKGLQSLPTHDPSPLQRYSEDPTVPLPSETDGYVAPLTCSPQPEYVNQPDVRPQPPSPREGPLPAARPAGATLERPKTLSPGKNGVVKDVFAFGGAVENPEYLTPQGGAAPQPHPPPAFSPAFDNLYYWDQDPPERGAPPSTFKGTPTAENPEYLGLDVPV

Row | Structure (SMILES) | viability [1] | Her2 level [2] | viability [3] | viability [4] | viability [5] | differential viability (reversal) ([6]; H69AR cells + 2 uM doxorubicin) | viability [6, 9] | viability [6, 10] | inhibition [7] | inhibition [8]
1 | Cc1nc(NCCNC(=O)c2ccco2)c2c(C)c(C)sc2n1 | 87.5% | 81% (inactive) | 87.5% (inactive) | 97.9% (inactive) | 86.5% (inactive) | 2.2% (inactive) | 84.3% | 86.5% | -4.08% (inactive) | 0.91% (inactive)
2 | CCc1cccc2c(=O)c(C(=O)NCCN3CCOCC3)c[nH]c12 | 104% | 113% (inactive) | 104% (inactive) | 102% (inactive) | 108% (inactive) | 18.2% (inactive) | 90% | 108% | -5.47% (inactive) | 1.29% (inactive)
3 | O=C(CCc1nc2ccccc2s1)OCC(=O)N1CCN(C(=O)c2ccco2)CC1 | 117% | 93.5% (inactive) | 117% (inactive) | 91.1% (inactive) | 90.5% (inactive) | 3.61% (inactive) | 86.8% | 90.5% | -5.41% (inactive) | -0.48% (inactive)
4 | O=C(CSc1nnc(-c2ccco2)c(-c2ccco2)n1)Nc1ccccc1 | 102% | 64% (inactive) | 102% (inactive) | 89.2% (inactive) | 77.6% (inactive) | -12.2% (inactive) | 89.8% | 77.6% | 2.63% (inactive) | 9.03% (inactive)
5 | COc1ccccc1NC(=O)c1nnn(CC(=O)Nc2ccccc2)c1N | 106% | 81% (inactive) | 106% (inactive) | 70.5% (inactive) | 90.7% (inactive) | -6.95% (inactive) | 97.6% | 90.7% | -5.47% (inactive) | -1.31% (inactive)
6 | COc1ccccc1OCc1ccc(C(=O)NC(C)(C)C)o1 | 83% | 102% (inactive) | 83% (inactive) | 94.2% (inactive) | 95.4% (inactive) | 14.6% (inactive) | 80.9% | 95.4% | 1.71% (inactive) | -5.82% (inactive)
7 | COc1cc(C2CC(=O)NC3=C2C(=O)CC(C)(C)C3)ccc1O (stereo not given) | 89.5% | 93.5% (inactive) | 89.5% (inactive) | 82.7% (inactive) | 109% (inactive) | 19.9% (inactive) | 89.5% | 109% | -3.82% (inactive) | -4.17% (inactive)
8 | Cc1nc(SCC(=O)Nc2ccccc2C(F)(F)F)c2c(=O)n(C)c(=O)n(C)c2n1 | 87% | 85% (inactive) | 87% (inactive) | 80.3% (inactive) | 74% (inactive) | -2.32% (inactive) | 76.3% | 74% | -3.87% (inactive) | 3.61% (inactive)
9 | CCOC(=O)CSc1nc2ccccc2n2cnnc12 | 104% | 76.5% (inactive) | 104% (inactive) | 91.4% (inactive) | 83.9% (inactive) | 2.78% (inactive) | 81.1% | 83.9% | -5.54% (inactive) | -2% (inactive)
10 | O=C(Nc1ccccc1-c1ccccc1)NC1CCN(CC(=O)N2CCOCC2)CC1 | 98% | 103% (inactive) | 98% (inactive) | 91.7% (inactive) | 99.3% (inactive) | 7.87% (inactive) | 91.4% | 99.3% | -2.34% (inactive) | -3.11% (inactive)
11 | CC1C(c2ccccc2)N(C)CCC12NC(=O)NC2=O (stereo not given) | 89% | 95.5% (inactive) | 89% (inactive) | 96.9% (inactive) | 98.2% (inactive) | 13% (inactive) | 85.2% | 98.2% | -5.33% (inactive) | -9.02% (inactive)
12 | O=C(CSc1ncnc2sc3c(c12)CCCCC3)NCc1ccco1 | 92.5% | 61% (inactive) | 92.5% (inactive) | 41.3% (inactive) | 18% (active) | -52.1% (inactive) | 70.1% | 18% | -2.63% (inactive) | -3.65% (inactive)
13 | Cc1ccc(CNC(=O)C2CCCN(S(=O)(=O)c3cccnc3)C2)cc1 (stereo not given) | 92.5% | 109% (inactive) | 92.5% (inactive) | 104% (inactive) | 99.6% (inactive) | 10.6% (inactive) | 89% | 99.6% | -0.26% (inactive) | -4.18% (inactive)
14 | COc1ccccc1Nc1ccc(C(=O)NC2CCCCC2)cn1 | 100% | 96% (inactive) | 100% (inactive) | 106% (inactive) | 93.2% (inactive) | 12% (inactive) | 81.2% | 93.2% | -3.92% (inactive) | -3.11% (inactive)
15 | O=C1C2CC=C(Cl)CC2C(=O)N1c1ncn[nH]1 (stereo not given) | 86.5% | 96% (inactive) | 86.5% (inactive) | 106% (inactive) | 103% (inactive) | 2.85% (inactive) | 101% | 103% | 0.27% (inactive) | -5.32% (inactive)
16 | COc1cccc(Oc2cnc(N)nc2-c2ccc(OC)cc2O)c1 | 91.5% | 74.5% (inactive) | 91.5% (inactive) | 67.1% (inactive) | 10.8% (active) | -47.3% (inactive) | 58.2% | 10.8% | -0.52% (inactive) | -5.5% (inactive)
17 | COc1ccc(S(=O)(=O)N(C)CC(=O)N2CCCCC2)cc1Cl | 80% | 106% (inactive) | 80% (inactive) | 96.6% (inactive) | 93.5% (inactive) | 6.07% (inactive) | 87.4% | 93.5% | -5.41% (inactive) | 1.8% (inactive)
18 | CCCCNS(=O)(=O)c1ccc(OC)c2ncccc12 | 102% | 108% (inactive) | 102% (inactive) | 102% (inactive) | 90% (inactive) | 0.295% (inactive) | 89.7% | 90% | -4.32% (inactive) | -3.33% (inactive)
19 | COC(=O)c1sc(NC(=O)c2ccoc2C)nc1C | 110% | 118% (inactive) | 110% (inactive) | 61.8% (inactive) | 75.3% (inactive) | 2.44% (inactive) | 72.9% | 75.3% | -3.07% (inactive) | 8.06% (inactive)
20 | CCCCOc1ccc(CSc2n[nH]c(C)n2)cc1 | 83.5% | 99.5% (inactive) | 83.5% (inactive) | 103% (inactive) | 100% (inactive) | 10.7% (inactive) | 89.7% | 100% | -1.22% (inactive) | -0.49% (inactive)
21 | O=c1c2ccccc2sn1-c1ccc(S(=O)(=O)N2CCCCC2)cc1 | 91.5% | 81.5% (inactive) | 91.5% (inactive) | 83.9% (inactive) | 78.1% (inactive) | 5.85% (inactive) | 72.3% | 78.1% | -5.54% (inactive) | 9.17% (inactive)
22 | CC(=O)Nc1ccc(OC(=O)c2cccs2)cc1 | 101% | 97% (inactive) | 101% (inactive) | 103% (inactive) | 87% (inactive) | -13.6% (inactive) | 101% | 87% | -1.17% (inactive) | -4.59% (inactive)
23 | Cc1nc(CNS(=O)(=O)c2ccc3c(c2)OCCO3)cs1 | 96% | 142% (inactive) | 96% (inactive) | 105% (inactive) | 96.6% (inactive) | -0.265% (inactive) | 96.9% | 96.6% | 2.24% (inactive) | 9.51% (inactive)
24 | CC1C(O)=C(c2nc3ccccc3[nH]2)C(=N)N1c1ccccc1 (stereo not given) | 110% | 83% (inactive) | 110% (inactive) | 50.5% (inactive) | 16% (active) | -39% (inactive) | 55% | 16% | -6.71% (inactive) | -10.6% (inactive)
25 | S=c1[nH]nc(Cc2ccccc2)n1-c1ccccc1 | 108% | 112% (inactive) | 108% (inactive) | 113% (inactive) | 92.9% (inactive) | 6.14% (inactive) | 86.7% | 92.9% | -4.1% (inactive) | -6.33% (inactive)
26 | Cc1noc(C)c1CSc1nc2cc(S(=O)(=O)N3CCOCC3)ccc2o1 | 98.5% | 93% (inactive) | 98.5% (inactive) | 96.7% (inactive) | 83.6% (inactive) | -0.29% (inactive) | 83.9% | 83.6% | -5.48% (inactive) | 5.56% (inactive)
27 | Cc1cc(Nc2ccc(C(=O)O)cc2)n2nc(C)nc2n1 | 101% | 96.5% (inactive) | 101% (inactive) | 90.5% (inactive) | 109% (inactive) | 9.93% (inactive) | 99.2% | 109% | -4.67% (inactive) | 4.92% (inactive)
28 | c1cc(CNc2ccc3c(c2)OCO3)ccn1 | 80% | 92% (inactive) | 80% (inactive) | 70.7% (inactive) | 90% (inactive) | -12.5% (inactive) | 103% | 90% | -5.81% (inactive) | -2.13% (inactive)
